In ChEMBL document CHEMBL1914438, “Synthesis and biological activity of novel N-cycloalkyl-(cycloalkylaryl)-2-[(3-R-2-oxo-2H-[1,2,4]triazino[2,3-c]quinazoline-6-yl)thio]acetamides” (2011):

What was measured:
Assay type in all cases: functional
COLO 205 = experiment: Growth inhibition of human COLO205 cells after 48 hrs by SRB assay; details: COLO 205, 48 h
How it was run: (§1)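 NCI panel of about 60 human tumor lines, 48 h continuous exposure at five 10-fold dilutions from 10^-4 to 10^-8 M. SRB protein staining was read as absorbance at time zero, in untreated controls and at each concentration. GI50 is the concentration giving 50% lower net protein increase than controls. TGI is where Ti = Tz, and LC50 is 50% protein loss versus start.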

NCI-H522 [1] = experiment: Growth inhibition of human NCI-H522 cells after 48 hrs by SRB assay; details: NCI-H522, 48 h; how it was run: as §1
SF-295 = experiment: Growth inhibition of human SF295 cells after 48 hrs by SRB assay; details: SF-295, 48 h
How it was run: (§2)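 NCI 60-cell-line human tumor panel. Cells were inoculated and preincubated for 24–48 h, then exposed continuously to compound for 48 h. Primary screen used a single 10^-5 M concentration. Growth was measured by sulforhodamine B protein staining, read spectrophotometrically, and reported as percent growth versus untreated controls. Selected compounds were also run at five 10-fold dilutions (10^-4 to 10^-8 M) to derive GI50 from time-zero-corrected absorbances.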

HOP-62 = experiment: Growth inhibition of human HOP62 cells after 48 hrs by SRB assay; details: HOP-62, 48 h; how it was run: as §1
A549 = experiment: Cytotoxicity against human A549 cells assessed as cell growth at 10^-5 M after 48 hrs by SRB assay; details: A549, 48 h, read-out: Activity
How it was run: (§3)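 NCI 60-cell-line one-dose primary screen: cells inoculated and preincubated 24–48 h, then test agent added at a single 10^-5 M concentration for a further 48 h. Endpoint is sulforhodamine B protein staining read spectrophotometrically. Reported as percent growth relative to untreated control cells.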

ACHN = experiment: Cytotoxicity against human ACHN cells assessed as cell growth at 10^-5 M after 48 hrs by SRB assay; details: read-out: Activity; how it was run: as §3
SNB-19 [2] = experiment: Cytotoxicity against human SNB19 cells assessed as cell growth at 10^-5 M after 48 hrs by SRB assay; details: SNB-19, 48 h, read-out: Activity
How it was run: (§4)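 NCI human tumor cell line panel from nine cancer types. Each line was inoculated and preincubated 24–48 h, then exposed to a single concentration (10^-5 M) for 48 h. Growth was read by sulforhodamine B protein staining, measured spectrophotometrically. Value reported as percent growth of treated cells relative to untreated controls.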

DU-145 = experiment: Growth inhibition of human DU145 cells after 48 hrs by SRB assay; details: DU-145, 48 h; how it was run: as §1
NCI-H522 [3] = experiment: Cytotoxicity against human NCI-H522 cells assessed as cell growth at 10^-5 M after 48 hrs by SRB assay; details: NCI-H522, 48 h, read-out: Activity; how it was run: as §4
MOLT-4 [4] = experiment: Cytotoxicity against human MOLT4 cells assessed as cell growth at 10^-5 M after 48 hrs by SRB assay; details: MOLT-4, 48 h, read-out: Activity; how it was run: as §4
OVCAR-4 [5] = experiment: Cytotoxicity against human OVCAR4 cells assessed as cell growth at 10^-5 M after 48 hrs by SRB assay; details: OVCAR-4, 48 h, read-out: Activity; how it was run: as §4
LOX IMVI = experiment: Cytotoxicity against human LOXIMVI cells assessed as cell growth at 10^-5 M after 48 hrs by SRB assay; details: read-out: Activity; how it was run: as §3
SR = experiment: Cytotoxicity against human SR cells assessed as cell growth at 10^-5 M after 48 hrs by SRB assay; details: read-out: Activity; how it was run: as §4
Escherichia coli = experiment: Antibacterial activity against Escherichia coli assessed as zone of inhibition at 0.1 mg/mL after 24 hrs by stiff-plate agar-diffusion method; details: read-out: DIZ
MOLT-4 [6] = experiment: Growth inhibition of human MOLT4 cells after 48 hrs by SRB assay; details: MOLT-4, 48 h; how it was run: as §1
OVCAR-4 [7] = experiment: Growth inhibition of human OVCAR4 cells after 48 hrs by SRB assay; details: OVCAR-4, 48 h; how it was run: as §1
SF-268 = experiment: Cytotoxicity against human SF268 cells assessed as cell growth at 10^-5 M after 48 hrs by SRB assay; details: SF-268, 48 h, read-out: Activity; how it was run: as §4
HT-29 = experiment: Cytotoxicity against human HT-29 cells assessed as cell growth at 10^-5 M after 48 hrs by SRB assay; details: HT-29, 48 h, read-out: Activity; how it was run: as §3
Yamadazyma tenuis = experiment: Antifungal activity against Candida tenuis assessed as zone of inhibition at 0.5 mg/mL after 48 to 72 hrs by stiff-plate agar-diffusion method; details: read-out: DIZ
[8] = Growth inhibition of human Hs 578T cells after 48 hrs by SRB assay; how it was run: as §1
HCT-15 = experiment: Cytotoxicity against human HCT15 cells assessed as cell growth at 10^-5 M after 48 hrs by SRB assay; details: HCT-15, 48 h, read-out: Activity; how it was run: as §3
KM12 = experiment: Cytotoxicity against human KM12 cells assessed as cell growth at 10^-5 M after 48 hrs by SRB assay; details: KM12, 48 h, read-out: Activity; how it was run: as §3
MDA-MB-231 = experiment: Cytotoxicity against human MDA-MB-231 cells assessed as cell growth at 10^-5 M after 48 hrs by SRB assay; details: MDA-MB-231, 48 h, read-out: Activity; how it was run: as §3
SK-MEL-5 = experiment: Cytotoxicity against human SK-MEL-5 cells assessed as cell growth at 10^-5 M after 48 hrs by SRB assay; details: SK-MEL-5, 48 h, read-out: Activity; how it was run: as §4
Staphylococcus aureus = experiment: Antibacterial activity against Staphylococcus aureus assessed as zone of inhibition at 0.1 mg/mL after 24 hrs by stiff-plate agar-diffusion method; details: read-out: DIZ
SNB-19 [9] = experiment: Growth inhibition of human SNB19 cells after 48 hrs by SRB assay; details: SNB-19, 48 h; how it was run: as §2
Malme-3M = experiment: Cytotoxicity against human MALME-3M cells assessed as cell growth at 10^-5 M after 48 hrs by SRB assay; details: read-out: Activity; how it was run: as §3
Aspergillus niger = experiment: Antifungal activity against Aspergillus niger assessed as zone of inhibition of late spore formation at 0.5 mg/mL after 48 to 72 hrs by stiff-plate agar-diffusion method; details: read-out: DIZ
[10] = Cytotoxicity against human Hs 578T cells assessed as cell growth at 10^-5 M after 48 hrs by SRB assay; details: read-out: Activity; how it was run: as §3
IGROV-1 = experiment: Growth inhibition of human IGROV1 cells after 48 hrs by SRB assay; details: IGROV-1, 48 h; how it was run: as §1
[11] = read-out: pLC50 (the source's name) (converted)

`CCC1C2CCC(C2)C1NC(=O)CSc1nc2ccccc2c2nc(=O)c(-c3ccc(OC)cc3)nn12` (stereo not given) gave a GI50 (COLO 205) of 3.47 µM, a CC50 (COLO 205; [11]) of over 50.1 µM and a TGI (COLO 205; read-out: pTGI) of over 50.1 µM. The GI50 (NCI-H522 [1]) was 1.35 µM, the CC50 (NCI-H522 [1]; [11]) was 38.9 µM and the TGI (NCI-H522 [1]; read-out: pTGI (converted)) was 7.94 µM. The GI50 (SF-295) was 3.47 µM, the CC50 (SF-295; [11]) was over 50.1 µM and the TGI (SF-295; read-out: pTGI (converted)) was 21.9 µM. For the same molecule, the GI50 (HOP-62) was 2.45 µM, the CC50 (HOP-62; [11]) was 36.3 µM and the TGI (HOP-62; read-out: pTGI (converted)) was 11.5 µM. It also gave a growth at 10 µM (A549) of 50.4%, a growth at 10 µM (ACHN) of -17.1% and a growth at 10 µM (SNB-19 [2]) of 39.8%. For the same molecule, the GI50 (DU-145) was 3.16 µM, the CC50 (DU-145; [11]) was over 50.1 µM and the TGI (DU-145; read-out: pTGI (converted)) was 37.2 µM. It also gave a growth at 10 µM (NCI-H522 [3]) of -49.9%, a growth at 10 µM (MOLT-4 [4]) of 11.4% and a growth at 10 µM (OVCAR-4 [5]) of -58.5%. The growth at 10 µM (LOX IMVI) was 70.5%, the growth at 10 µM (SR) was 7.67% and the zone of inhibition at 100 µg/mL (Escherichia coli) was 0 mm. For the same molecule, the GI50 (MOLT-4 [6]) was 1.62 µM, the CC50 (MOLT-4 [6]; [11]) was over 50.1 µM and the TGI (MOLT-4 [6]; read-out: pTGI) was over 50.1 µM. The GI50 (OVCAR-4 [7]) was 1.66 µM, the CC50 (OVCAR-4 [7]; [11]) was 43.7 µM and the TGI (OVCAR-4 [7]; read-out: pTGI (converted)) was 6.31 µM. For the same molecule, the growth at 10 µM (SF-268) was 66.3%, the growth at 10 µM (HT-29) was 42.8% and the zone of inhibition at 500 µg/mL (Yamadazyma tenuis) was 0 mm. The GI50 [8] was 3.89 µM, the CC50 [8, 11] was over 50.1 µM and the TGI ([8]; read-out: pTGI (converted)) was 20 µM. The growth at 10 µM (HCT-15) was 67.9%, the growth at 10 µM (KM12) was 68.3% and the growth at 10 µM (MDA-MB-231) was 22.5%. It also gave a growth at 10 µM (SK-MEL-5) of 59.8%, a zone of inhibition at 100 µg/mL (Staphylococcus aureus) of 0 mm and a GI50 (SNB-19 [9]) of 3.47 µM. The CC50 (SNB-19 [9]; [11]) was over 50.1 µM, the TGI (SNB-19 [9]; read-out: pTGI (converted)) was 22.4 µM and the growth at 10 µM (Malme-3M) was -29.2%. The zone of inhibition at 500 µg/mL (Aspergillus niger) was 18 mm, the growth at 10 µM [10] was -9.67% and the GI50 (IGROV-1) was 2.69 µM. For the same molecule, the CC50 (IGROV-1; [11]) was over 50.1 µM and the TGI (IGROV-1; read-out: pTGI (converted)) was 36.3 µM.
